The values below come from ChEMBL document CHEMBL2176865, “Discovery of diarylhydantoins as new selective androgen receptor modulators” (J Med Chem, 2012).

In assay [1] the test system is Rattus norvegicus. Kind of assay: Androgenic activity in po dosed ORX rat model assessed as maximum effect on ventral prostate weight administered 4 days relative to sham-treated control. The assay is classed as functional, Prostate gland. A digest of the protocol: (§1)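 Young (immature) rats castrated, left untreated one week, then dosed daily for four days (test agents orally; testosterone propionate subcutaneously). Untreated ORX and sham-operated rats as controls. Levator ani (anabolic) and ventral prostate (androgenic) weights normalised to body weight; activity % = (W/BW treated − W/BW ORX)/(W/BW sham − W/BW ORX) × 100; A50 = dose giving 50% activity.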

The species entered for assay [2] is Rattus norvegicus. Kind of assay: Cardioprotective activity in ORX rat model assessed as decrease in total cholesterol level relative to control. In kind it is functional. In a few lines: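 Male rats castrated at six months of age; once-daily oral dosing at 30 mg/kg for 3 months, starting immediately after castration. Vehicle was EtOH/corn oil 10/90. ORX controls received vehicle, and sham-operated animals received vehicle. Total cholesterol was compared with vehicle-treated ORX rats.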

Assay [3] deals with Rattus norvegicus. Kind of assay: Androgenic activity in ORX rat model assessed as ventral prostate weight at 30 mg/kg, po qd after 3 months relative to sham-treated control. In kind it is functional, Prostate gland.
Assay [4] addresses T1, Estrogen receptor (Homo sapiens) (UniProt P03372).
T1 sequence (whole entry): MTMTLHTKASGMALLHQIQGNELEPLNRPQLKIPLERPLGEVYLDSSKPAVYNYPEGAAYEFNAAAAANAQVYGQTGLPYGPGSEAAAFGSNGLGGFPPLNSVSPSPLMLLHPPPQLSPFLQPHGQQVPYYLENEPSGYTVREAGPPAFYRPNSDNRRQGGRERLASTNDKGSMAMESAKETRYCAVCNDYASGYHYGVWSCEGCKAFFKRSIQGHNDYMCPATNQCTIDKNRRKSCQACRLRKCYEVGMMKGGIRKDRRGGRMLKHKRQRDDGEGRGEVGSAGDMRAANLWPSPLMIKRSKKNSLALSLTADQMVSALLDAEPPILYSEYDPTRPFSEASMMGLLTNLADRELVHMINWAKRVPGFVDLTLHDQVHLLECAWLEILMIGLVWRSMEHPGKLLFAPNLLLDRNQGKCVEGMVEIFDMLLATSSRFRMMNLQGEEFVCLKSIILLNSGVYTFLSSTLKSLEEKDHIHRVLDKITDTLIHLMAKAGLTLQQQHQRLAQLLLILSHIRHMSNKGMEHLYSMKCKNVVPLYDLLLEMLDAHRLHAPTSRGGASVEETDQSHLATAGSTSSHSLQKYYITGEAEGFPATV
The assay is described as follows: Binding affinity to estrogen receptor up to 10 uM by competitive binding assay.

Another assay has as its target T2, Progesterone receptor (Homo sapiens, UniProt P06401).
T2 sequence (P06401 whole entry): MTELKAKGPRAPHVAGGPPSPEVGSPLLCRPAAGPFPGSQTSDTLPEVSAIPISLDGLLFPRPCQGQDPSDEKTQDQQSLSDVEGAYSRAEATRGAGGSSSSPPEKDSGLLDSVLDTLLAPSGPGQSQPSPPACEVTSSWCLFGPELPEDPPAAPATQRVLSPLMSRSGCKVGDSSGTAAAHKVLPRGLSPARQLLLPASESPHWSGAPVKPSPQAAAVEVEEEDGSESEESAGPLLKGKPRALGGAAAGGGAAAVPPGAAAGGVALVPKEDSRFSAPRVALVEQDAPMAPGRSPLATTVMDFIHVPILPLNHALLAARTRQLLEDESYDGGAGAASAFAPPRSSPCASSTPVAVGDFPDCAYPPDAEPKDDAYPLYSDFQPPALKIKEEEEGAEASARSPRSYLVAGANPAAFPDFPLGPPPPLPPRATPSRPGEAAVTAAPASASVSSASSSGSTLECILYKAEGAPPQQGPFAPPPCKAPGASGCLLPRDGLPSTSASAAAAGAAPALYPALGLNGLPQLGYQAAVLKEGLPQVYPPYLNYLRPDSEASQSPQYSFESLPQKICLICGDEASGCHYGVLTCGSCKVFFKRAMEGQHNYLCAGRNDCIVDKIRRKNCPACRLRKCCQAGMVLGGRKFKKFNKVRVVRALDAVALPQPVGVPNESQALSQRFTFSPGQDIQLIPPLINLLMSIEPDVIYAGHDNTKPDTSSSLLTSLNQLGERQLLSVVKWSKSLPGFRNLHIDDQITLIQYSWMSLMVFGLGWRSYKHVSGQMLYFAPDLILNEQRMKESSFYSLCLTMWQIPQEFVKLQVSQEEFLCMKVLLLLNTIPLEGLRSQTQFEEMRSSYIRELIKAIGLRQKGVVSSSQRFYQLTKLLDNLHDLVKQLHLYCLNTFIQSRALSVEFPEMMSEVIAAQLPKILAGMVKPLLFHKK
Kind of assay: Binding affinity to progesterone receptor by competitive binding assay.

In assay [5] the test system is Rattus norvegicus. The assay is described as follows: Anabolic activity in ORX rat model assessed as increase in levator ani muscle weight at 300 mg/kg, po administered 4 days relative to sham-treated control. In kind it is functional, organism-based. Set-up: dose 300 mg/kg. In a few lines: as §1
Assay [6] concerns Rattus norvegicus. The assay is described as follows: Anabolic activity in po dosed ORX rat model assessed as maximum effect on levator ani muscle weight administered 4 days relative to sham-treated control. The assay is classed as functional. A digest of the protocol: as §1
Assay [7] relates to Rattus norvegicus. Kind of assay: Androgenic activity in ORX rat model assessed as ventral prostate weight at 30 mg/kg, po administered 4 days relative to sham-treated control. In kind it is functional, Prostate gland. A digest of the protocol:
as §1

Assay [8] concerns the target T3, Glucocorticoid receptor (Homo sapiens) (UniProt P04150).
T3 sequence (whole entry): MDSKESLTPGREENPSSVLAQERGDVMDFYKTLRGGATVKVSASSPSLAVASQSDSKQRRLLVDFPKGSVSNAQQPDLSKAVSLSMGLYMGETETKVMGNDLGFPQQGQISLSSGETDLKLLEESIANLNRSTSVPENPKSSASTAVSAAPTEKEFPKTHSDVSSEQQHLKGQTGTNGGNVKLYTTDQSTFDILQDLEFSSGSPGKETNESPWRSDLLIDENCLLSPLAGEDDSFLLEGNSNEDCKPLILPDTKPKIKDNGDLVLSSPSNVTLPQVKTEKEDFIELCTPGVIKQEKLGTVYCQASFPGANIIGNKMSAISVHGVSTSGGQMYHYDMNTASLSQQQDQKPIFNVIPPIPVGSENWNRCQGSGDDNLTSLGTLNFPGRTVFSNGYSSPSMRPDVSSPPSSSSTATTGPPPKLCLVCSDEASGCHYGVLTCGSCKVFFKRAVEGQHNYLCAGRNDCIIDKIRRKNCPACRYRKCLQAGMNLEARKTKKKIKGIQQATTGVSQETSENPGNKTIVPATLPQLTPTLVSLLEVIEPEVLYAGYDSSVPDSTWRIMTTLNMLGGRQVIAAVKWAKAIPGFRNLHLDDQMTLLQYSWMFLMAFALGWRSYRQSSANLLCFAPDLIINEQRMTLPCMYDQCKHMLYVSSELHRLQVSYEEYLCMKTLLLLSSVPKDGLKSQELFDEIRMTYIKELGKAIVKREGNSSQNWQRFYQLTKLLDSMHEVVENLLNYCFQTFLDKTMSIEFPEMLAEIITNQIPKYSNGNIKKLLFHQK
Kind of assay: Binding affinity to glucocorticoid receptor up to 10 uM by competitive binding assay.

SMILES strings stand for the structures. The source made the active and inactive calls. The calls are words filed in the database; no cut-off is given here.

One may read the IC50 as the concentration that gives 50% inhibition.

For `CN1C(=O)N(c2ccc(C#N)c(C(F)(F)F)c2)C(=O)[C@@]1(C)c1ccc(O)cc1`, the Activity amounted to 70 mg/kg in the assay on Rattus norvegicus [1], 30% in the assay on Rattus norvegicus [3], 80% with Rattus norvegicus [6] and 25% in the assay with Rattus norvegicus [7]. In addition, the “fold change (FC)” value in the assay listed under Rattus norvegicus [2] was determined as 2. Besides, the outcome (in assay [4]; in the assay on Rattus norvegicus [5]; in [8]) was inactive. Also, on Progesterone receptor, the IC50 was determined as 8.8 µM.
